≈ marks a conversion by molar mass, not a printed value. Calls of active or inactive are those of the source. No cut-off for these calls is given here.
Tests used:
[1] = tested on: Bacillus anthracis; test: Protection against Bacillus anthracis Sterne spores induced cell death in mouse J774A1 cells assessed as dead cells at 10 uM by Sytox green dye staining assay relative to untreated control; format: functional, J774.A1
[2] = tested on: Bacillus subtilis; test: Effect on bacterial membrane permeability in Bacillus subtilis BD54 upto 10 times MIC using DiSC3 fluorescent dye staining based fluorimetric assay; format: functional, organism-based
Procedure, shortened: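 B. subtilis BD54 grown in LB to OD600 0.4–0.5, washed, and resuspended to OD600 0.1 in 5 mM HEPES pH 7.4 with 20 mM glucose. Loaded with 1 µM DiSC3(5) for 10 min at room temperature, then 100 mM KCl added. […] Fluorescence read at 5 min (ex 622, em 670 nm). DNP 200 µg/ml positive control; mean ± SD of 8 wells.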

[3] = tested on: Burkholderia mallei; test: Antimicrobial activity against Burkholderia mallei ATCC 23344 by broth microdilution method; format: functional
[4] = tested on: Klebsiella pneumoniae; test: Antimicrobial activity against Klebsiella pneumoniae 5657 by broth microdilution method; format: functional
Procedure, shortened: (§1)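 Broth microdilution. Log-phase cultures (5 × 10^5 CFU/ml) seeded in 96-well plates with compound from 0 to 20 µM or 1% DMSO control. Incubated at 37°C for 16 to 20 h. Growth read as absorbance at 600 nm.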

[5] = tested on: Bacillus anthracis; test: microbe, parasite or virus in culture; conditions: Ames
[6] = tested on: Staphylococcus aureus; test: Antimicrobial activity against Staphylococcus aureus ATCC 25923 by broth microdilution method; format: functional; procedure, shortened: as §1
[7] = tested on: Bacillus subtilis; test: Antimicrobial activity against Bacillus subtilis clinical isolate by broth microdilution method; format: functional
[8] = tested on: Bacillus anthracis; test: Antimicrobial activity against Bacillus anthracis Vollum clinical isolate by broth microdilution method; format: functional
[9] = tested on: Bacillus subtilis; test: Inhibition of DNA synthesis in Bacillus subtilis BD54 at 5 X MIC by [3H]thymidine incorporation assay; format: functional, organism-based
Procedure, shortened: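 Precursors were [methyl-3H]thymidine (DNA), [5-3H]uridine (RNA), L-[4,5-3H]leucine (protein) and N-acetyl-D-[1-3H]glucosamine (cell wall). Samples taken over time, precipitated with equal volume of ice-cold 20% TCA, filtered on glass fibre, and counted. cpm plotted against time.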

[10] = tested on: Mycolicibacterium smegmatis; test: Antimicrobial activity against Mycobacterium smegmatis 19420 by broth microdilution method; format: functional; procedure, shortened: as §1
[11] = tested on: Staphylococcus aureus; test: Antimicrobial activity against methicillin-resistant Staphylococcus aureus clinical isolate by broth microdilution method; format: functional
[12] = tested on: Staphylococcus aureus; test: Antibacterial activity against Staphylococcus aureus Smith infected in Swiss Webster mouse assessed as assessed as protection against microbe-induced mortality at 10 mg/kg, iv administered as single dose 15 mins post bacterial challenge measured 48 hrs post infection; format: functional
Procedure, shortened: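 Swiss Webster mice (n = 10/group) were challenged i.p. with 8.3 × 10^8 CFU. After 15 min they received a single i.v. dose in 10% dimethyl acetamide–5% dextrose in water (pH 4.0), alongside vehicle and daptomycin (10 mg/kg) controls. Survival was followed for 48 h.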

[13] = tested on: Priestia megaterium; test: Antimicrobial activity against Bacillus megaterium clinical isolate by broth microdilution method; format: functional
[14] = tested on: Enterococcus faecalis; test: Antimicrobial activity against Enterococcus faecalis clinical isolate by broth microdilution method; format: functional; procedure, shortened: as §1
[15] = tested on: Enterococcus faecium; test: Antimicrobial activity against vancomycin-resistant Enterococcus faecium B42762 by broth microdilution method; format: functional
[16] = tested on: HeLa; test: Effect on cell membrane integrity in human HeLa cells assessed as lactate dehydrogenase release at 32 times MIC against Staphylococcus aureus by CytoTox ONE homogenous membrane integrity assay; format: cell-based
Procedure, shortened: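 Confluent HeLa cells in DMEM treated for 1 h with a range of compound concentrations, 1% DMSO final. […] LDH activity in the supernatant measured by a membrane-integrity kit.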

[17] = tested on: Enterococcus faecalis; test: Antimicrobial activity against Enterococcus faecalis 29212 clinical isolate by broth microdilution method; format: functional
[18] = tested on: Yersinia pestis; test: Antibacterial activity against Yersinia pestis CO92 infected in C57BL/6 mouse assessed as protection against microbe-induced mortality at 10 mg/kg, ip for 5 days every 6 hrs administered 6 hrs post bacterial challenge measured after 15 days post infection; format: functional; conditions: route intraperitoneal
[19] = tested on: Burkholderia cepacia; test: Antimicrobial activity against Burkholderia cepacia clinical isolate by broth microdilution method; format: functional; procedure, shortened: as §1
[20] = tested on: Bacillus anthracis; test: Antimicrobial activity against Bacillus anthracis Sterne vegetative cells by broth microdilution method; format: functional
[21] = tested on: Burkholderia pseudomallei; test: Antimicrobial activity against Burkholderia pseudomallei DD503 by broth microdilution method; format: functional
[22] = tested on: Enterococcus faecalis; test: Antimicrobial activity against vancomycin-resistant Enterococcus faecalis ATCC 51575 by broth microdilution method; format: functional
[23] = tested on: Brevibacillus brevis; test: Antimicrobial activity against Bacillus brevis clinical isolate by broth microdilution method; format: functional; procedure, shortened: as §1
[24] = tested on: Bacillus licheniformis; test: Antimicrobial activity against Bacillus licheniformis clinical isolate by broth microdilution method; format: functional
[25] = tested on: Mycolicibacterium smegmatis; test: Antimicrobial activity against Mycobacterium smegmatis 700009 by broth microdilution method; format: functional; procedure, shortened: as §1
[26] = tested on: Escherichia coli; test: Antimicrobial activity against Escherichia coli J53 clinical isolate by broth microdilution method; format: functional
[27] = tested on: Yersinia pestis; test: Antimicrobial activity against Yersinia pestis by broth microdilution method; format: functional
[28] = tested on: Staphylococcus aureus; test: Antimicrobial activity against Staphylococcus aureus by broth microdilution method; format: functional; procedure, shortened: as §1
[29] = Cytotoxicity against human HeLa cells after 3 days by MTS assay in presence of 10% fetal calf serum; format: cell-based
[30] = tested on: J774.A1; test: Cytotoxicity against mouse J774A1 cells assessed as dead cells at 10 uM by Sytox green dye staining assay relative to untreated control; format: cell-based; conditions: j774.a1, 10 µM
Procedure, shortened: (§2)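 J774A.1 macrophages, not infected, treated with 1% DMSO control or compound at 10 µM. Sytox green (impermeant to live cells) added for 15 min at 37°C. Cells centrifuged, washed twice in complete medium containing antibiotics, and analysed by flow cytometry for percent live and dead cells.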

[31] = Cytotoxicity against mouse J774A1 cells assessed as live viable cells at 10 uM by Sytox green dye staining assay relative to untreated control; format: cell-based, J774.A1; conditions: read-out: Activity; procedure, shortened: as §2
[32] = tested on: Bacillus anthracis; test: Antimicrobial activity against Bacillus anthracis Ames by broth microdilution method in presence of 10% fetal calf serum; format: functional
[33] = tested on: Bacillus anthracis; test: Antibacterial activity against Bacillus anthracis Ames spores infected in C57BL/6 mouse assessed as mouse survival rate at 10 mg/kg, ip for 5 days every 6 hrs administered 6 hrs post bacterial challenge measured up to 20 days post infection; format: functional; conditions: route intraperitoneal
[34] = tested on: Bacillus pumilus; test: Antimicrobial activity against Bacillus pumilus clinical isolate by broth microdilution method; format: functional; procedure, shortened: as §1
[35] = tested on: Bacillus anthracis; test: Inhibition of spore germination in Bacillus anthracis Sterne spores at MIC after 4 hrs; format: functional, organism-based
[36] = tested on: Pseudomonas aeruginosa; test: Antimicrobial activity against Pseudomonas aeruginosa PAO1 by broth microdilution method; format: functional; procedure, shortened: as §1
[37] = tested on: Bacillus anthracis; test: Protection against Bacillus anthracis Sterne spores induced cell death in mouse J774A1 cells assessed as live viable cells at 10 uM by Sytox green dye staining assay relative to untreated control; format: functional, J774.A1
[38] = tested on: Staphylococcus aureus; test: Antibacterial activity against MBX 1090 resistant Staphylococcus aureus NCTC8325 isolates selected on 10 to 12 days of serial passage through MBX 1090; format: functional
Procedure, shortened: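 Eight independent S. aureus NCTC8325 cultures were grown with compound at 0.125× to 128× MIC. Each day, cells were passaged from the highest-concentration well still showing >50% of untreated growth, for up to 20 days. Colonies isolated from resistant cultures were confirmed by MIC assay.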

[39] = tested on: Mycolicibacterium smegmatis; test: Antimicrobial activity against Mycobacterium smegmatis 35798 by broth microdilution method; format: functional; procedure, shortened: as §1
[40] = tested on: Staphylococcus aureus; test: Antimicrobial activity against methicillin-resistant Staphylococcus aureus 1094 by broth microdilution method; format: functional
[41] = tested on: Bacillus anthracis; test: microbe, parasite or virus in culture; conditions: Ames; remark: listed apart in the source
[42] = tested on: Burkholderia thailandensis; test: Antimicrobial activity against Burkholderia thailandensis by broth microdilution method; format: functional
[43] = tested on: Bacillus anthracis; test: Antibacterial activity against Bacillus anthracis Ames spores infected in C57BL/6 mouse assessed as mouse survival rate at 1 mg/kg, ip for 5 days every 6 hrs administered 6 hrs post bacterial challenge measured up to 20 days post infection; format: functional; conditions: route intraperitoneal
[44] = tested on: Bacillus anthracis; test: Antimicrobial activity against Bacillus anthracis Sterne spores by broth microdilution method; format: functional

c1cc2cc(-c3ccc(-c4cc5ccc(C6=NCCN6)cc5[nH]4)cc3)[nH]c2cc1C1=NCCN1
Activity [1]: 22%
Activity [2]: Active
MIC [3]: 1.7 µg/mL (≈ 3.82 µM)
MIC [4]: 3.8 µg/mL (≈ 8.55 µM)
MBC [5]: 0.4 µg/mL (≈ 0.9 µM)
MIC [6]: 0.1 µg/mL (≈ 0.225 µM)
MIC [7]: 0.2 µg/mL (≈ 0.45 µM)
MIC [8]: 0.3 µg/mL (≈ 0.675 µM)
inhibition [9]: Active
MIC [10]: < 0.1 µg/mL
MIC [11]: 0.3 µg/mL (≈ 0.675 µM)
survival at 10 mg/kg [12]: 80%
MIC [13]: 0.3 µg/mL (≈ 0.675 µM)
MIC [14]: 0.2 µg/mL (≈ 0.45 µM)
MIC [15]: < 0.1 µg/mL
Activity [16]: Non-toxic
MIC [17]: 0.2 µg/mL (≈ 0.45 µM)
survival at 10 mg/kg [18]: 90%
MIC [19]: > 20 µg/mL
MIC [20]: 0.7 µg/mL (≈ 1.57 µM)
MIC [21]: 1.7 µg/mL (≈ 3.82 µM)
MIC [22]: 0.1 µg/mL (≈ 0.225 µM)
MIC [23]: 0.7 µg/mL (≈ 1.57 µM)
MIC [24]: 0.7 µg/mL (≈ 1.57 µM)
MIC [25]: 0.1 µg/mL (≈ 0.225 µM)
MIC [26]: 0.7 µg/mL (≈ 1.57 µM)
MIC [27]: 3.4 µg/mL (≈ 7.65 µM)
MIC [28]: 0.3 µg/mL (≈ 0.675 µM)
CC50 at 72 h [29]: 3 µg/mL
Activity [30]: 5%
viability at 10 µM [31]: 94%
MIC [32]: 1.1 µg/mL
survival at 10 mg/kg [33]: 100%
MIC [34]: < 0.1 µg/mL
inhibition [35]: inactive
MIC [36]: 7.5 µg/mL (≈ 16.9 µM)
Activity [37]: 77%
MIC [38]: Active
MIC [39]: < 0.1 µg/mL
MIC [40]: 0.2 µg/mL (≈ 0.45 µM)
MBC [41]: 0.7 µg/mL (≈ 1.57 µM)
MIC [41]: 0.3 µg/mL (≈ 0.675 µM)
MIC [42]: 21 µg/mL (≈ 47.2 µM)

C(=C\c1cc2ccc(C3=NCCN3)cc2[nH]1)/c1cc2ccc(C3=NCCN3)cc2[nH]1
Activity [1]: 27%
Activity [2]: Active
MIC [3]: 1.6 µg/mL (≈ 4.06 µM)
MIC [4]: 1.3 µg/mL (≈ 3.3 µM)
MIC [5]: 0.2 µg/mL (≈ 0.507 µM)
MIC [6]: 0.9 µg/mL (≈ 2.28 µM)
MIC [7]: 0.3 µg/mL (≈ 0.76 µM)
MBC [8]: 1.2 µg/mL (≈ 3.04 µM)
MIC [8]: 0.6 µg/mL (≈ 1.52 µM)
inhibition [9]: Active
MIC [10]: 0.2 µg/mL (≈ 0.507 µM)
survival at 1 mg/kg [43]: 100%
MIC [11]: 2.3 µg/mL (≈ 5.83 µM)
survival at 10 mg/kg [12]: 80%
MIC [13]: 0.6 µg/mL (≈ 1.52 µM)
MIC [14]: 0.6 µg/mL (≈ 1.52 µM)
MIC [15]: 0.3 µg/mL (≈ 0.76 µM)
Activity [16]: Non-toxic
MIC [17]: 0.3 µg/mL (≈ 0.76 µM)
MIC [19]: 19 µg/mL (≈ 48.2 µM)
MIC [20]: 1.2 µg/mL (≈ 3.04 µM)
MIC [21]: 3.1 µg/mL (≈ 7.86 µM)
MIC [22]: 0.6 µg/mL (≈ 1.52 µM)
MIC [23]: 0.6 µg/mL (≈ 1.52 µM)
MIC [24]: 2.3 µg/mL (≈ 5.83 µM)
MIC [44]: 0.3 µg/mL (≈ 0.76 µM)
MIC [25]: 0.2 µg/mL (≈ 0.507 µM)
MIC [26]: 0.6 µg/mL (≈ 1.52 µM)
MIC [27]: 13 µg/mL (≈ 33 µM)
MIC [28]: 1.2 µg/mL (≈ 3.04 µM)
CC50 at 72 h [29]: 10 µg/mL
MIC [32]: 0.6 µg/mL
MIC [34]: 0.2 µg/mL (≈ 0.507 µM)
inhibition [35]: inactive
MIC [36]: 25 µg/mL (≈ 63.4 µM)
Activity [37]: 73%
MIC [38]: 16 µg/mL (≈ 40.6 µM)
MIC [39]: 0.1 µg/mL (≈ 0.253 µM)
MIC [40]: 0.6 µg/mL (≈ 1.52 µM)
MBC [41]: 2.3 µg/mL (≈ 5.83 µM)
MIC [41]: 0.6 µg/mL (≈ 1.52 µM)
MIC [42]: 19 µg/mL (≈ 48.2 µM)

Source: ChEMBL document CHEMBL1687745 (Antimicrob Agents Chemother, 2009)
